Laboratory results published in ChEMBL document CHEMBL3351416, “Design, synthesis and biological evaluation of novel pyrenyl derivatives as anticancer agents” (Eur J Med Chem, 2015).
The source made the active and inactive calls. The rule behind the calls is not given here.

Key:
HepG2 [1] = assay: Cytotoxicity against human HepG2 cells assessed as reduction in cell viability after 48 hrs by sulforhodamine B colorimetric assay; assay type: functional, cell-based; conditions: HepG2, 48 h
In short: (§1)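 Cell lines were kept at 37°C under 5% CO₂. HepG2, Hepa1-6, HeLa and MCF-7 were grown in DMEM with 10% FBS. Caco-2 was grown in DMEM with 20% FBS. HT-29 was grown in McCoy's medium with 10% FBS. The viability assay used 10-μM doxorubicin as positive control. Values marked * came from a single dose curve.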

[2] = Cytotoxicity against mouse Hepa1-6 cells assessed as reduction in cell viability after 48 hrs by sulforhodamine B colorimetric assay; assay type: functional, cell-based; conditions: Hepa1-6, 48 h; in short: as §1
HT-29 = assay: Cytotoxicity against human HT-29 cells assessed as reduction in cell viability after 48 hrs by sulforhodamine B colorimetric assay; assay type: functional, cell-based; conditions: HT-29, 48 h; in short: as §1
HeLa [3] = assay: Cytotoxicity against human HeLa cells assessed as reduction in cell viability after 48 hrs by sulforhodamine B colorimetric assay; assay type: functional, cell-based; in short: as §1
MCF7 = assay: Cytotoxicity against human MCF7 cells assessed as reduction in cell viability after 48 hrs by sulforhodamine B colorimetric assay; assay type: functional, cell-based; conditions: MCF7, 48 h; in short: as §1
Hepa1-6 [4] = assay: Cytotoxicity against mouse Hepa1-6 cells assessed as reduction in cell viability at 50 uM after 48 hrs by sulforhodamine B colorimetric assay; assay type: functional, cell-based
In short: (§2)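 Primary mouse hepatocytes and Hepa1-6 cells were exposed to graded doses for 48 hrs. Viability was normalized to DMSO-treated cells. Hepa1-6 cells were grown in DMEM with 10% FBS at 37°C under 5% CO₂. 10-μM doxorubicin served as the cytotoxicity positive control.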

Hepatocyte [5] = assay: Cytotoxicity against hepatocytes (unknown origin) assessed as reduction in cell viability at 50 uM after 48 hrs by sulforhodamine B colorimetric assay; assay type: cell-based; in short: as §2
Hepa1-6 [6] = assay: Cytotoxicity against mouse Hepa1-6 cells assessed as reduction in cell viability at <5 uM after 48 hrs by sulforhodamine B colorimetric assay; assay type: functional, cell-based; in short: as §2
Hepatocyte [7] = assay: Cytotoxicity against hepatocytes (unknown origin) assessed as reduction in cell viability at <5 uM after 48 hrs by sulforhodamine B colorimetric assay; assay type: cell-based; in short: as §2
HeLa [8] = assay: Induction of apoptosis in human HeLa cells assessed as membrane blebbing at 2 uM after 12 hrs by microscopy; assay type: functional, cell-based
In short: (§3)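 HeLa cells were seeded at 1.5-2.0×10^5 cells/well and treated. Membrane blebbing and cell shrinkage were assessed by light microscopy after 8, 12 or 15 hrs.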

HeLa [9] = assay: Induction of apoptosis in human HeLa cells assessed as membrane blebbing at 2 uM after 8 hrs by microscopy; assay type: functional, cell-based; conditions: in the assay text read “12 hrs” for “8 hrs”; in short: as §3
HeLa [10] = assay: Induction of apoptosis in human HeLa cells assessed as membrane blebbing at 2 uM after 15 hrs by microscopy; assay type: functional, cell-based; conditions: in the assay text read “12 hrs” for “15 hrs”; in short: as §3
HeLa [11] = assay: Induction of apoptosis in human HeLa cells assessed as PARP cleavage at <10 uM after 12 hrs by Western blotting; assay type: functional, cell-based
In short: (§4)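 HeLa cells were treated for 12 hrs and lysed in 0.5% SDS buffer (50 mM Tris pH 8.0, 1 mM DTT, phosphatase and protease inhibitors). Lysates were western blotted with anti-PARP for full-length and cleaved PARP. 1 μM staurosporine served as positive control.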

HeLa [12] = assay: Induction of apoptosis in human HeLa cells assessed as PARP cleavage at 10 uM after 12 hrs by Western blotting; assay type: functional, cell-based; in short: as §4
[13] = Drug localization in cytoplasmic membrane of human HepG2 cells at 30 uM for 3 hrs by epifluorescent microscopy; assay type: ADME, cell membranes; conditions: hepg2, 3 h
[14] = Drug localization in cytoplasmic membrane of human HepG2 cells at 30 uM for 3 hrs by BODIPY TR-labelling based confocal microsocopy; assay type: ADME, cell membranes; conditions: hepg2, 3 h
In short: (§5)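 Cells (200,000/well) were seeded on coverslips and incubated overnight at 37°C, then treated for 4 hrs (50 μM) or 3 hrs. They were rinsed with PBS/BSA and stained with 5 µM BODIPY TR-labeled sphingolipids for 30 min at 4°C. Cells were fixed in 4% paraformaldehyde, permeabilized with 0.2% Triton X-100, and examined by confocal microscopy using 1 µm Z-stacks.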

[15] = Drug localization in […] rich regions of cytoplasmic membrane of human HepG2 cells at 3 uM for 2 hrs by BODIPY TR-labeled sphingolipids detection based Western blotting; assay type: ADME, cell-based; conditions: hepg2, 2 h
In short: (§6)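 HepG2 cells (1x10^6/plate) were treated for 4 hrs at 5 μM or for 2 hrs at 3 μM, then stained with 5 μM BODIPY TR sphingolipids for 30 min at 4°C. Cells were lysed in PBS with 0.5% Brij-96, and lysates were normalized by BCA. Lysates were separated on a step OptiPrep gradient (2.5–30%) at 125,000 g for 12 hrs. Fractions were analysed for compound fluorescence and blotted for Thy-1, Lyn and GAPDH.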

[16] = Cytotoxicity against human SKOV3 cells assessed as reduction in cell viability after 48 hrs by sulforhodamine B colorimetric assay; assay type: functional, cell-based; conditions: SK-OV-3, 48 h
In short: (§7)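 SKOV3 cells and the retrovirally transduced subclone SKOV3-MDR1-M6/6, which overexpresses P-glycoprotein, were grown in BME with 10% FBS at 37°C under 5% CO₂. Cells were exposed to 0-25 μM for 48 hrs. Viability was read by SRB assay and a dose curve was plotted for each cell line. Paclitaxel served as the reference drug.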

[17] = Cytotoxicity against human SKOV3-MDR1-M6/6 cells assessed as reduction in cell viability after 48 hrs by sulforhodamine B colorimetric assay; assay type: functional, cell-based; conditions: SKOV3-MDR1-M6/6, 48 h; in short: as §7
[18] = Cytotoxicity against human Caco2 cells assessed as reduction in cell viability after 48 hrs by sulforhodamine B colorimetric assay; assay type: functional, cell-based; conditions: Caco-2, 48 h; in short: as §1
[19] = Cytotoxicity against human SKOV3-MDR1-M6/6 cells assessed as reduction in cell viability at 25 uM after 48 hrs by sulforhodamine B colorimetric assay; assay type: functional; in short: as §7
HepG2 [20] = assay: Drug localization human HepG2 cells at 50 uM for 4 hrs by epifluorescent microscopy; assay type: ADME, cell-based; conditions: hepg2, 4 h
[21] = Drug localization in cytoplasmic membrane of human HepG2 cells at 50 uM for 4 hrs by BODIPY TR-labelling based confocal microsocopy; assay type: ADME, cell membranes; conditions: hepg2, 4 h; in short: as §5
[22] = Drug localization in […] rich regions of cytoplasmic membrane of human HepG2 cells at 5 uM for 4 hrs by BODIPY TR-labeled sphingolipids detection based Western blotting; assay type: ADME, cell-based; conditions: hepg2, 4 h; in short: as §6

Compound | IC50 (HepG2 [1]) [µM] | IC50 [2] [µM] | IC50 (HT-29) [µM] | IC50 (HeLa [3]) [µM] | IC50 (MCF7) [µM] | IC50 [16] [µM] | IC50 [18] [µM] | also measured
c1cc2ccc3cccc4c(NCCCCN5CCCCC5)cc(c1)c2c34 | 1.4 | 2.5 | 2.98 | 2.6 | 1.1 | 5 | – | Activity (Hepa1-6 [4]): Active; Activity (Hepatocyte [5]): Toxic; Activity (Hepa1-6 [6]): Active; Activity (Hepatocyte [7]): Non-toxic; Activity (HeLa [8]): Active; Activity (HeLa [9]): Active; Activity (HeLa [10]): Active; Activity (HeLa [11]): inactive; Activity (HeLa [12]): Active; Drug uptake [13]: Active; Drug uptake [14]: Active; Drug uptake [15]: Active; IC50 [17]: 6.4 µM
O=C(CCCC(=O)N1CCCCC1)Nc1cc2cccc3ccc4cccc1c4c32 | – | > 30 | > 30 | > 30 | > 30 | – | – | –
CN1CCN(CCCCNc2cc3cccc4ccc5cccc2c5c43)CC1 | 2.4 | 1.1 | 4.8 | 4.1 | 2.6 | 5.5 | 7.23 | Activity (Hepa1-6 [4]): Active; Activity (Hepatocyte [5]): Toxic; Activity (Hepa1-6 [6]): Active; Activity (Hepatocyte [7]): Non-toxic; Activity (HeLa [8]): Active; Activity (HeLa [9]): Active; Activity (HeLa [10]): Active; Activity (HeLa [11]): inactive; Activity (HeLa [12]): Active; Drug uptake [13]: Active; Drug uptake [14]: Active; Drug uptake [15]: Active; IC50 [17]: 6.2 µM
O=C(CCC(=O)N1CCCCC1)Nc1cc2cccc3ccc4cccc1c4c32 | > 30 | > 30 | – | > 30 | – | – | – | –
CC(=O)O[C@H]1C(=O)[C@@]2(C)[C@H]([C@H](OC(=O)c3ccccc3)[C@]3(O)C[C@H](OC(=O)[C@H](O)[C@@H](NC(=O)c4ccccc4)c4ccccc4)C(C)=C1C3(C)C)[C@]1(OC(C)=O)CO[C@@H]1C[C@@H]2O [PACLITAXEL] | – | – | – | – | – | < 0.001 | – | Activity [19]: 40%
CC(C)COC(=O)Nc1cc2cccc3ccc4cccc1c4c32 | 30.4 | 5.9 | 20.7 | 16.2 | – | – | 36.3 | –
CN1CCN(C(=O)CCC(=O)Nc2cc3cccc4ccc5cccc2c5c43)CC1 | 16.9 | 14.8 | 19.3 | 16.8 | 14.1 | – | – | –
CC(C)COCNc1cc2cccc3ccc4cccc1c4c32 | 39.6 | 9.9 | 14 | 9.8 | – | – | > 50 | Drug uptake (HepG2 [20]): Active; Drug uptake [21]: Active; Drug uptake [22]: Active
c1cc2ccc3cccc4c(NCCCCCN5CCCCC5)cc(c1)c2c34 | 18.8 | 18.3 | 19.8 | 18.2 | 14.1 | – | – | –
